Source: PubChem BioAssay
Kir21 block: blocks the mouse Kir2.1 inward-rectifier potassium channel. hit rate 0.85% among 310,000. B-score at 10 µM. HEK293-Kir2.1, FluxOR thallium flux fluorescence; stronger effect = lower value;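 active means fluorescence ratio B-score at or below minus 3 SD of library scores, with starting-brightness B-score within 2 SD, cut at about -4.2 in these data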;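 further: channel flux triggered by added potassium and thallium sulfate stimulus; B-score of peak minus minimum fluorescence over baseline after thallium stimulus; more negative B-score means stronger Kir2.1 block with less thallium influx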
Target sequence (P35561 whole entry, looked up): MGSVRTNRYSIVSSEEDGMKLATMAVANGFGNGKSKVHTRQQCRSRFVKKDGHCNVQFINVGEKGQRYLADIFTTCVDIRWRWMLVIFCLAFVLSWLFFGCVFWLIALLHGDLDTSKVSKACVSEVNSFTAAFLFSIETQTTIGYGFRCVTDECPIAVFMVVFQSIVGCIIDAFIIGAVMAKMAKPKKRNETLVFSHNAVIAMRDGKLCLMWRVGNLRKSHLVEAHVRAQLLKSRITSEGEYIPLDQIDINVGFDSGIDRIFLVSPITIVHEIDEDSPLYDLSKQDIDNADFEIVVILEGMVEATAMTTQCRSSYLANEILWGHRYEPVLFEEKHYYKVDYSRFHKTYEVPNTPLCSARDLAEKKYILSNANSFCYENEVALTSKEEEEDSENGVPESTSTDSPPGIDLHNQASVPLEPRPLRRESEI
hERG rescue: shields human hERG channel from block by proarrhythmic agents; Q12809; CHO-hERG, FluxOR thallium flux, dofetilide IC70 present; activation (rescue from dofetilide block), less the hit threshold, % at 10 µM; hit rate 0.51% among 310,000;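 active means activation above the mean of controls blocked by dofetilide plus 5 SD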;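 further: thallium influx through hERG after potassium depolarization seen as dye fluorescence rise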
KCNK3 inh: human KCNK3 channel inhibition, primary screen; O14649; CHO-KCNK3 thallium flux, FluxOR fluorescence; stronger effect = lower value; B-score at 10 µM; hit rate 0.84% among 340,000;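 active means B-score under library mean minus 4 SD, starting fluorescence ratio at most library mean plus 5 SD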;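 further: more negative B-score means stronger inhibition of thallium flux through KCNK3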
KCNQ1 act: human KCNQ1 channel potentiation or activation. P51787. CHO-K1 KCNQ1, thallium flux FluxOR fluorescence; stronger effect = higher value. B-score at 10 µM. hit rate 0.35% among 310,000. AID 2648;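 active means fluorescence ratio B-score, a plate-corrected score, at least three library SD, with initial intensity B-score within 5 SD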
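Schedule – 37 °C overnight plating, 90-min dark dye load, 20-min compound pretreatment · System – stable KCNQ1 CHO-K1 line · Probe or stimulus – thallium- and potassium-containing depolarizing buffer · Measured by – kinetic FluxOR fluorescence, 10 s baseline plus 110 s post-stimulus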
KCNK9 inh: blocks the human KCNK9 two-pore domain potassium channel; Q9NPC2; HEK293 KCNK9, FluxOR thallium flux fluorescence; stronger effect = lower value; B-score at 10 µM; hit rate 1.2% among 310,000;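 active means ratio B-score over 3 SD below the library mean, with starting fluorescence within 5 SD of its mean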;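 further: negative B-score means less thallium flux so channel inhibition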
KCNQ1 inh: inhibitors of human KCNQ1 potassium channel; P51787; CHO-K1 KCNQ1, FluxOR thallium flux fluorescence; stronger effect = higher value; B-score at 10 µM; hit rate 1.3% among 310,000; AID 2642;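 active means compounds whose thallium flux B-score, printed positive for inhibition, exceeds three library SD while starting fluorescence stays within three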;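 further: channel opened by potassium depolarization with thallium stimulus after 20 min compound exposure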
KCNK9 inh conf: human KCNK9 inhibitor confirmation; shares compounds with KCNK9 inh; HEK293 KCNK9 cells, FluxOR thallium flux fluorescence; inhibition, % at 10 µM; hit rate 43% among 4,900; AID 492992;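 active means thallium signal inhibited by more than 5 SD of the compound-free buffer control wells, on both duplicate plates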;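 further: 0% = assay buffer control wells without compound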
Kir2-1 spec: selectivity of KCNK9 modulators against mouse Kir2.1; shares compounds with KCNK9 inh; Kir2.1 cells, FluxOR thallium flux fluorescence; inhibition, % at 10 µM; hit rate 4% among 4,900; AID 492993;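 active means thallium signal drop more than 5 SD beyond the mean of the no-compound control wells, seen in both duplicate plates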;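 further: signal is fluorescence rise after thallium addition divided by baseline fluorescence; plate controls were assay buffer only for no effect and full block by chlorpromazine control for full effect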
KCNK9 uninduced: second counter-screen for KCNK9 modulators: effect in non-induced cells; inhibition, % at 10 µM; hit rate 40% among 4,900; shares compounds with KCNK9 inh; non-induced KCNK9-HEK293, FluxOR thallium flux; AID 492997;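 active means thallium signal drop beyond 5 SD of the untreated control mean, on both duplicate plates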;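 further: plate controls were buffer only IC0 wells for no effect and SID17386958 at its maximal inhibitory level for full effect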
Numbers without * were called inactive; i = inactive; x = not tested or not shown. Shown are actives, neighbours in structure and some others; about 3.7% of the full set was active somewhere.

SMILES	Kir21 block	hERG rescue	KCNK3 inh	KCNQ1 act	KCNK9 inh	KCNQ1 inh	KCNK9 inh conf	Kir2-1 spec	KCNK9 uninduced
COc1ccc(-c2csc(Nc3ncccc3C)n2)cc1	0.2	-9	i	i	i	i	i	i	i
Cc1ccc(Cl)cc1N1CCN(CC(O)COCc2ccco2)CC1 (stereo not drawn)	1.6	-11	i	i	i	i	i	i	i
COc1ccc(NC(=S)N2CCN(C/C=C/c3ccccc3)CC2)c(OC)c1	-0.55	-6	i	i	i	i	x	x	x
O=C(Nc1ccc(C(F)(F)F)cc1)c1ccccc1	x	x	i	x	x	x	x	x	x
Cc1cc(C(=O)COC(=O)COc2ccccc2C#N)c(C)n1CC1CCCO1 (stereo not drawn)	x	x	i	x	x	x	x	x	x
Cc1nc(-c2c(C(F)(F)F)noc2-c2ccc(O)cc2O)cs1	-3.7	-11	i	i	i	i	x	x	x
O=C(Cc1ccc([N+](=O)[O-])cc1)Nc1nccs1	-0.24	1	i	i	-20*	i	i	i	i
CC(=O)c1ccc2c3c(cc(C)c2c1)CCCC3	x	x	i	x	x	x	x	x	x
CC(C)C(CCNC1CCN(C)CC1)c1ccc(Cl)cc1 (stereo not drawn)	-1.4	-6	i	i	i	i	x	x	x
C=C(C)C1CC=C(CN2CCN(Cc3ccccc3)CC2)CC1 (stereo not drawn)	-1.9	-5	i	i	i	i	i	i	i
NS(=O)(=O)c1ccc(NC(=O)COC(=O)c2ncc(Cl)c(Cl)c2Cl)cc1	x	x	i	x	x	x	x	x	x
COc1ccc(-c2ccc(OC)c([C@H]3[C@H]4C=CC[C@@H](C)[C@@H]4C(=O)N3Cc3ccccc3)c2)cc1OC	-0.93	-15	i	i	i	i	i	i	i
CC1CC2OC2CC1COC(=O)C1CC2OC2CC1C (stereo not drawn)	x	x	i	x	x	x	x	x	x
C/C(=N\N1CCN(c2ccc(Cl)cc2)CC1)c1cccc([N+](=O)[O-])c1	1.2	-1	i	i	-11*	i	44%*	i	30%*
COc1cc(C(=O)OCC(=O)N2CCC(C)CC2)cc2c1OCCO2	x	x	i	x	x	x	x	x	x
Nc1c(Cl)cc(C2=NCCn3nc4cc(C(F)(F)F)ccc4c32)cc1Cl	0.51	-5	i	8*	-13*	i	58%*	i	i
C[C@@H]1CCC(=O)N(CC[C@H](Oc2ccccc2)c2ccccc2)CC1	-2.9	-10	i	i	-15*	i	74%*	i	36%*
COc1cc(/C=C2\SC(=S)N(CCC(=O)N3CCCCC3)C2=O)cc(OC)c1OC	-0.04	-9	i	i	i	i	x	x	x
Cc1ccc(-c2ccc(C(=O)Nc3ccccc3)o2)c2ccccc12	0.9	-17	i	i	i	6*	i	i	i
Cc1ccc(S(=O)(=O)N2CCN(C(=O)COC(=O)COc3ccc(Cl)cc3C)CC2)c(C)c1	x	x	i	x	x	x	x	x	x
CCC(c1nnnn1Cc1cccs1)N1CCN(c2nc3ccccc3s2)CC1 (stereo not drawn)	-0.73	-11	i	i	-11*	i	30%*	i	i
COc1cc(NC(=S)NCCC(c2ccccc2)c2ccccc2)c(OC)cc1Cl	-0.16	-10	i	i	i	i	x	x	x
O=C(CSC1=NCCN1)Nc1cccc(C(F)(F)F)c1	-0.41	-18	i	i	-9.9*	i	32%*	i	24%*
Cc1cccc2sc(NNC(=O)c3cc(=O)c4ccccc4o3)nc12	0.01	-16	i	i	i	i	i	i	i
O=C(CNCc1cccc(Cl)c1)N1CCc2ccccc2C1	0.63	-5	i	i	i	i	x	x	x
SMILES	Kir21 block	hERG rescue	KCNK3 inh	KCNQ1 act	KCNK9 inh	KCNQ1 inh	KCNK9 inh conf	Kir2-1 spec	KCNK9 uninduced
COc1ccccc1NC(=O)Nc1sccc1-c1nc2ccccc2s1	0.08	-5	i	i	-13*	i	70%*	i	40%*
CCC(=O)N1c2ccc(S(=O)(=O)N3CCN(c4cc(C)ccc4C)CC3)cc2CC1C (stereo not drawn)	1.7	-9	i	i	i	i	i	i	i
CCOc1ccccc1NC(=O)C(NCCN(C)C)c1ccccc1 (stereo not drawn)	0.91	-7	i	i	i	i	x	x	x
CCC(CC)COC(=O)C1=C(C)NC(=O)NC1c1ccc2c(c1)OCO2 (stereo not drawn)	-0.49	-17	i	i	i	i	x	x	x
Cc1cc(/C=N/Nc2ccc([N+](=O)[O-])cn2)c(C)n1-c1ccccc1	0.06	-3	i	i	i	i	x	x	x
O=S(=O)(c1ccc(Oc2ccc(Br)cc2)cc1)N1CCOCC1	0.43	-13	i	i	i	i	i	i	i
C/C(=N\NC(=O)COc1ccc(C)cc1C(C)C)c1cc2ccccc2o1	1.1	0	i	i	i	i	i	i	i
Cc1cc(C)cc(NC(=O)NCC2CCN(Cc3cc(C)ccc3C)CC2)c1	-0.26	-9	i	i	i	i	x	x	x
Cc1cc(C(=O)OCC(=O)Nc2c(Cl)cccc2Cl)c(C)o1	x	x	i	x	x	x	x	x	x
CCOc1ccccc1C1c2[nH]c3ccccc3c2C[C@H]2C(=O)N(C3CCN(Cc4ccccc4)CC3)CC(=O)N12 (stereo partly drawn)	1.1	-14	i	i	i	i	i	i	i
COc1ccc(-c2nnc(SCc3cc(C)cc(C)c3)o2)cc1	0.14	-10	i	i	i	i	i	i	i
